{
  "source": "ChEMBL document CHEMBL3745653",
  "about": "“Honokiol for the Treatment of Neonatal Pain and Prevention of Consequent Neurobehavioral Disorders” (J Nat Prod, 2015)",
  "key": {"Rattus norvegicus [1]": {"tested_on": "Rattus norvegicus", "experiment": "Antinociceptive activity in formalin-induced Wistar rat pups pain model assessed as downregulation of c-Fos expression in hippocampus at 10 mg/kg, ip administered on postnatal day 7 measured after 3 days post formalin challenge by immunohistochemical staining assay relative to control", "format": "functional, organism-based", "method_in_brief": "(§1)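 c-Fos immunohistochemistry on brain sections from P7 rats after the 3-day formalin or control protocol. Sections fixed in formalin, treated with 0.3% H2O2, blocked in 1% fish gel, then anti-c-Fos 1:500 for 24 h and biotinylated IgG. Six 20 μm sections ≥90 μm apart per animal, each with six random 20× fields counted. n = 6−8 per group.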"}, "Rattus norvegicus [2]": {"tested_on": "Rattus norvegicus", "experiment": "Antinociceptive activity in Wistar rat pups assessed as rolling at 10 mg/kg, ip administered 1 hr on postnatal day 7 prior to formalin challenge measured for 60 secs at 5 mins interval for 60 mins", "format": "functional, organism-based", "method_in_brief": "(§2)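 Honokiol in corn oil (vehicle alone as control) given ip 1 h before intraplantar sc injection of 5% formalin (10 μL) or saline into the left forepaw. Recuperation behaviours (paw licking, lifting, flinching, rolling) scored for 60 s at 5 min intervals over 60 min. Phase I at 5 min, phase II tonic period 5−60 min. Blinded observers, n = 8 per group, mean ± SEM.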"}, "Rattus norvegicus [3]": {"tested_on": "Rattus norvegicus", "experiment": "Antinociceptive activity in Wistar rat pups assessed as flinching at 10 mg/kg, ip administered 1 hr on postnatal day 7 prior to formalin challenge measured for 60 secs at 5 mins interval for 60 mins", "format": "functional, organism-based", "method_in_brief": "as §2"}, "Rattus norvegicus [4]": {"tested_on": "Rattus norvegicus", "experiment": "Antinociceptive activity in formalin-induced Wistar rat pups pain model assessed as downregulation of c-Fos expression in thalamus at 10 mg/kg, ip administered on postnatal day 7 measured after 3 days post formalin challenge by immunohistochemical staining assay relative to control", "format": "functional, organism-based", "method_in_brief": "as §1"}, "Rattus norvegicus [5]": {"tested_on": "Rattus norvegicus", "experiment": "Antinociceptive activity in formalin-induced Wistar rat pups pain model assessed as increased in discrimination ratio at 10 mg/kg, ip administered 1 hr on postnatal day 7 prior to formalin challenge measured on postnatal day 21 by novel object recognition test"}, "Rattus norvegicus [6]": {"tested_on": "Rattus norvegicus", "experiment": "Antinociceptive activity in Wistar rat pups assessed as paw-licking at 10 mg/kg, ip administered 1 hr on postnatal day 7 prior to formalin challenge measured for 60 secs at 5 mins interval for 60 mins", "format": "functional, organism-based", "method_in_brief": "as §2"}, "Rattus norvegicus [7]": {"tested_on": "Rattus norvegicus", "experiment": "Antinociceptive activity in formalin-induced Wistar rat pups pain model assessed as decrease in recuperation time at 10 mg/kg, ip administered 1 hr on postnatal day 7 prior to formalin challenge", "format": "functional", "method_in_brief": "as §2"}, "Rattus norvegicus [8]": {"tested_on": "Rattus norvegicus", "experiment": "Antinociceptive activity in formalin-induced Wistar rat pups pain model assessed as upregulation of substance P receptor expression in alveus at 10 mg/kg, ip administered 1 hr on postnatal day 7 prior to formalin challenge measured on postnatal day 21 by immunohistochemical staining assay relative to control", "format": "functional, organism-based", "method_in_brief": "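Substance P receptor immunostaining at P21, 14 days after the 3-day formalin or saline protocol with ip honokiol or corn oil. Sections fixed in formalin then cold methanol, 0.2% Triton under 3 min, 1% fish gel block 1 h, primary antibody 24 h, then secondary. Positive cells counted in the hippocampal alveus, mean ± SEM.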"}, "Rattus norvegicus [9]": {"tested_on": "Rattus norvegicus", "experiment": "Antinociceptive activity in formalin-induced Wistar rat pups pain model assessed as decrease in thermal hyperalgesia at 10 mg/kg, ip administered daily from postnatal day 4 to day 6 prior to formalin challenge followed by further compound administration every other day until postnatal day 17 to day 21 by hot plate test", "format": "functional, organism-based", "method_in_brief": "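Chronic severe pain model: 5% formalin (10 μL sc) or saline injected into each paw in sequence at 1 h intervals, daily P4−P6. Honokiol or corn oil ip before insult each day, then every other day until P21. Latency to jump on a 55 ± 2 °C hot plate, cutoff 30 s. Three readings at least 15 min apart averaged per animal. Blinded, mean ± SEM.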"}, "Rattus norvegicus [10]": {"tested_on": "Rattus norvegicus", "experiment": "Antinociceptive activity in formalin-induced Wistar rat pups pain model assessed as improved exploratory behavior at 10 mg/kg, ip administered 1 hr on postnatal day 7 prior to formalin challenge measured on postnatal day 21 by defensive withdrawal test", "format": "functional, organism-based", "method_in_brief": "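Defensive withdrawal at P21, during the dark cycle, after the neonatal formalin or saline insult with ip honokiol or corn oil. Habituation to the 50 × 50 × 50 cm open field for 10 min without the chamber. Animals then started in a dark chamber along the wall. Latency measured until all four paws were outside the chamber. Blinded, mean ± SEM.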"}, "Rattus norvegicus [11]": {"tested_on": "Rattus norvegicus", "experiment": "Antinociceptive activity in Wistar rat pups assessed as paw-lifting at 10 mg/kg, ip administered 1 hr on postnatal day 7 prior to formalin challenge measured for 60 secs at 5 mins interval for 60 mins", "format": "functional, organism-based", "method_in_brief": "as §2"}, "Rattus norvegicus [12]": {"tested_on": "Rattus norvegicus", "experiment": "Toxicity in formalin-induced Wistar rat pups pain model assessed as change in exploratory behavior by measuring distance travelled at 10 mg/kg, ip administered 1 hr […] prior to formalin challenge measured for 5 mins on postnatal day 21 by open field test", "format": "organism-based", "details": "in vivo", "method_in_brief": "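Open-field test at P21 during the dark cycle, 1 h after ip honokiol or corn oil. Rats explored a 50 × 50 × 50 cm box for 5 min under video tracking, and total distance travelled was calculated. n = 3 or 4 per group.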"}},
  "note": "Active and inactive are the calls of the source.",
  "data": [
    {"smiles": "C=CCc1ccc(O)c(-c2ccc(O)c(CC=C)c2)c1", "note": "[HONOKIOL]", "values": [
      {"measurement": "Activity", "setting": "Rattus norvegicus [1]", "value": "Active"},
      {"measurement": "Activity", "setting": "Rattus norvegicus [2]", "value": "Active"},
      {"measurement": "Activity", "setting": "Rattus norvegicus [3]", "value": "Active"},
      {"measurement": "Activity", "setting": "Rattus norvegicus [4]", "value": "Active"},
      {"measurement": "Activity", "setting": "Rattus norvegicus [5]", "value": "Active"},
      {"measurement": "Activity", "setting": "Rattus norvegicus [6]", "value": "Active"},
      {"measurement": "Time", "setting": "Rattus norvegicus [7]", "value": 30, "unit": "min"},
      {"measurement": "Activity", "setting": "Rattus norvegicus [8]", "value": "Active"},
      {"measurement": "Activity", "setting": "Rattus norvegicus [9]", "value": "Active"},
      {"measurement": "Activity", "setting": "Rattus norvegicus [10]", "value": "Active"},
      {"measurement": "Activity", "setting": "Rattus norvegicus [11]", "value": "Active"},
      {"measurement": "Activity", "setting": "Rattus norvegicus [12]", "value": 4000, "unit": "mm"}
    ]}
  ]
}
